The target of experiment [1] is Beta-1 adrenergic receptor (Rattus norvegicus, UniProt P18090). Description: Binding affinity towards beta-1 adrenergic receptor using [3H]iodocyanopindolol as radioligand in competitive binding assay. The conditions noted are these: in the assay text read “[125I]iodocyanopindolol” for “[3H]iodocyanopindolol”. In a few lines: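 β-adrenergic sites in rat striatal membranes. Label [125I]iodocyanopindolol at 50 pM final; nonspecific binding with 10 μM propranolol. Incubated 1 h at 37 °C, then filtered. Ki via Cheng-Prusoff.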

Experiment [2] concerns the target T1, Adrenergic receptor alpha-2 (Rattus norvegicus, UniProt P22086+P19328+P22909).
T1 sequence (P22086 whole entry): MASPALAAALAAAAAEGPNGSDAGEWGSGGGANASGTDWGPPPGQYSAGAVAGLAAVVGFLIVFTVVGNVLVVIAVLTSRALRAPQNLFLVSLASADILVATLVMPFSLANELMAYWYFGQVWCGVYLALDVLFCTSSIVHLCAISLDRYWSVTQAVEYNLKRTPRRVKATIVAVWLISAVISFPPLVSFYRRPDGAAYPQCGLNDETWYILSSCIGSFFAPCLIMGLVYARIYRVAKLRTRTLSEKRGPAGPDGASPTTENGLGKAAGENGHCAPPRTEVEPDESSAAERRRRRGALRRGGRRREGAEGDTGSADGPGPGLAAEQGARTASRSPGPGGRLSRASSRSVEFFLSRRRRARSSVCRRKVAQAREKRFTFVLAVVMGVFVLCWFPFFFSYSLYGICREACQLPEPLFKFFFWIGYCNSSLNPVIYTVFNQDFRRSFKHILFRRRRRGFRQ
T1 sequence (P19328 whole entry): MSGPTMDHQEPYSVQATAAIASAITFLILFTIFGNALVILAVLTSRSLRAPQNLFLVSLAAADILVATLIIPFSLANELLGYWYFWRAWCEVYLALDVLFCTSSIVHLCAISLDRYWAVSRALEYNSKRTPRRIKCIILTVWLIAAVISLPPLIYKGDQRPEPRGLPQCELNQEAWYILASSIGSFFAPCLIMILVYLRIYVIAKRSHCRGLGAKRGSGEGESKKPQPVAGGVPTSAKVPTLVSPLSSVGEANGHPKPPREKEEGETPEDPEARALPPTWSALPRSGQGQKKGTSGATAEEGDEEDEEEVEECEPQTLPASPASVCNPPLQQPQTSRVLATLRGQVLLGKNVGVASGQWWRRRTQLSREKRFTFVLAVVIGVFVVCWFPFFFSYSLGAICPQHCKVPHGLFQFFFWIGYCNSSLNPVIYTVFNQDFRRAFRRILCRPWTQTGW
T1 sequence (P22909 whole entry): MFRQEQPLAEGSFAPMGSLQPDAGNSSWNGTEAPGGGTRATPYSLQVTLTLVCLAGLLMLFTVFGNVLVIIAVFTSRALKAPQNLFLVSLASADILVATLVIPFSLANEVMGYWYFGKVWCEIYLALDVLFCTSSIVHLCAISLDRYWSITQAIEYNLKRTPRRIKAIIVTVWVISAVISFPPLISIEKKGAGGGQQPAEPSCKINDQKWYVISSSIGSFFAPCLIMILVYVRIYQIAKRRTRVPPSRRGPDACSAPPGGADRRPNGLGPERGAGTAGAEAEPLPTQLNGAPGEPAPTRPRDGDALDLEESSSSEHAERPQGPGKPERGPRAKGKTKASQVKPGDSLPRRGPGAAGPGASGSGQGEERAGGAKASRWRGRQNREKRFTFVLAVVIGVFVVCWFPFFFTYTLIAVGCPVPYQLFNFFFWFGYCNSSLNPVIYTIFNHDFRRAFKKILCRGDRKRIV
Nature of the experiment: Binding affinity towards alpha-2 adrenergic receptor using [3H]rauwolscine as radioligand in competitive binding assay. Format: protein assay. An outline of the steps:
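Frozen rat cortex membranes in Tris pH 7.4 buffer with NaCl, KCl, MgCl2, CaCl2 and ascorbate. [3H]rauwolscine at 325 pM final; nonspecific binding with 10 μM yohimbine. Incubated 45 min at 37 °C, then filtered. Ki derived from IC50 by Cheng-Prusoff.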

Chain of Beta-1 adrenergic receptor (P18090 whole entry): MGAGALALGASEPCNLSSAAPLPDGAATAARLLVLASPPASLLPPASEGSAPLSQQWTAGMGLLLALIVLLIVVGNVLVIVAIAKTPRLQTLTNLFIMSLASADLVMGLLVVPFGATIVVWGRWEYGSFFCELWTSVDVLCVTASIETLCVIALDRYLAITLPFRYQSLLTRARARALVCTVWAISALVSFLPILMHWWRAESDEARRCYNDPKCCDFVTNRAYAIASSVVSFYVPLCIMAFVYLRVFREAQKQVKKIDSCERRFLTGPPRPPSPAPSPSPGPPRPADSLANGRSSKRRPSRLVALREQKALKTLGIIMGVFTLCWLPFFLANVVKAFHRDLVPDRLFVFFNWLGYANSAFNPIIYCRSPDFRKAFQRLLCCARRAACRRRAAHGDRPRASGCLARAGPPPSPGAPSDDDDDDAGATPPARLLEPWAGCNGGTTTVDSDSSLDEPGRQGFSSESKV

Regarding `NC[C@@H]1OC(c2ccccc2)Cc2c1ccc(O)c2O` (some centres not stated), the values for the Ki in experiment [1] and in experiment [2] were above 10 µM and 0.122 µM, respectively.
For the compound `NC[C@@H]1O[C@H](c2ccccc2)Cc2c1ccc(O)c2O`, the inhibition constant Ki was above 10 µM in experiment [1] and 0.04 µM in experiment [2].
`C=CCNC[C@@H]1OC(C2CCCCC2)Cc2c1ccc(O)c2O` (some centres not stated): the results for the Ki in experiment [1] and in experiment [2] were above 10 µM and 2.2 µM, respectively.
On to `NC[C@H]1O[C@@H](c2ccccc2)Cc2c1ccc(O)c2O`, for which the results for the Ki in experiment [1] and in experiment [2] were above 10 µM and 2.5 µM, respectively.
Regarding `NC[C@@H]1OC(C2CCCCC2)Cc2c1ccc(O)c2O` (some centres not stated), the Ki was above 10 µM in experiment [1] and 0.271 µM in experiment [2].
For the compound `CC(C)(C)C1Cc2c(ccc(O)c2O)[C@H](CN)O1` (some centres not stated), the Ki in experiment [1] was above 10 µM; in experiment [2] it was 0.45 µM.

Source of the values: ChEMBL document CHEMBL1125832, “Synthesis and dopaminergic activity of 3-substituted 1-(aminomethyl)-3,4-dihydro-5,6-dihydroxy-1H-2-benzopyrans: characterization of an auxiliary binding region in the D1 receptor” (J Med Chem, 1991).
